Starred links: 1 amine or outer side, 2 acyl side, 3 side chain; linkers in the order of their positions; H or OH if unused. Non-standard residues stand in square brackets, D forms with d. Residues, ends and D or L forms follow the SMILES beside them. Ala(imidazol-2-yl) = N[C@@H](Cc1ncc[nH]1)C(=O)O; X2 = O=C([C@H](CCc1ncc[nH]1)N[*:1])[*:2]; 3Thi = N[C@@H](Cc1ccsc1)C(=O)O; Aib = CC(C)(N)C(=O)O; Sar = CNCC(=O)O
Legend:
Oryctolagus cuniculus = species on record: Oryctolagus cuniculus; test: In vitro agonist angiotensin II like activity was measured in the rabbit aorta strip assay; format: functional
Procedure, shortened: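 Isolated rabbit aortic strips in vitro. Agonist (AII-like) activity expressed as percent of the activity of AII.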

Rattus norvegicus = test: In vivo agonist angiotensin II like activity was measured in rat blood pressure assay; format: functional; design: concentration or dose not given beside the values
Procedure, shortened: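 Rat blood pressure in vivo. Residual AII-like activity read as the pressor rise (mmHg) after a 1-μg intravenous bolus of compound. Mean of at least five tests with standard error.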

Compound `CC[C@H](C)[C@H](NC(=O)[C@H](Cc1ccc(O)cc1)NC(=O)[C@@H](NC(=O)[C@H](CCCN=C(N)N)NC(=O)CNC)C(C)C)C(=O)N[C@@H](Cc1c[nH]cn1)C(=O)N1CCC[C@H]1C(=O)N[C@H](C(=O)O)[C@@H](C)O` (H-[Sar]RVYIHPT-OH) has an Activity (Oryctolagus cuniculus) of 0.6%.

Compound `CC[C@H](C)[C@H](NC(=O)[C@@H]1CCCN1C(=O)[C@H](Cc1c[nH]cn1)NC(=O)[C@@H](NC(=O)[C@H](Cc1ccc(O)cc1)NC(=O)[C@@H](NC(=O)C(C)(C)N)C(C)C)[C@@H](C)CC)C(=O)O` (H-[Aib]VYIHPI-OH) has an Activity (Oryctolagus cuniculus) of 0%.

With `CC[C@H](C)[C@H](NC(=O)[C@H](Cc1ccc(O)cc1)NC(=O)[C@@H](NC(=O)[C@H](CCCN=C(N)N)NC(=O)[C@@H](N)CC(=O)O)C(C)C)C(=O)N[C@@H](Cc1ccsc1)C(=O)N1CCC[C@H]1C(=O)N[C@@H](Cc1ccccc1)C(=O)O` (H-DRVYI[3Thi]PF-OH) the Activity (Rattus norvegicus) was 19.3%.

Work on `CC[C@H](C)[C@H](NC(=O)[C@H](Cc1ccc(O)cc1)NC(=O)[C@@H](NC(=O)[C@H](C)N)C(C)C)C(=O)N[C@@H](Cc1c[nH]cn1)C(=O)N1CCC[C@H]1C(=O)N[C@@H](Cc1ccccc1)C(=O)O` yielded an Activity (Rattus norvegicus) of 3%.

With `CC[C@H](C)[C@H](NC(=O)[C@@H]1CCCN1C(=O)[C@H](Cc1c[nH]cn1)NC(=O)[C@@H](NC(=O)[C@H](Cc1ccc(O)cc1)NC(=O)[C@@H](NC(=O)[C@H](C)N)C(C)C)[C@@H](C)CC)C(=O)O` the Activity (Oryctolagus cuniculus) was 0%.

Compound `CC[C@H](C)[C@H](NC(=O)[C@H](Cc1ccc(O)cc1)NC(=O)[C@@H](NC(=O)[C@H](CCCN=C(N)N)NC(=O)[C@@H](N)CC(=O)O)C(C)C)C(=O)N[C@@H](Cc1ncc[nH]1)C(=O)N1CCC[C@H]1C(=O)N[C@@H](Cc1ccccc1)C(=O)O` (H-DRVYI[Ala(imidazol-2-yl)]PF-OH) has an Activity (Rattus norvegicus) of 0.4%.

With `CC[C@H](C)[C@H](NC(=O)[C@H](Cc1ccc(O)cc1)NC(=O)[C@@H](NC(=O)[C@H](CCCN=C(N)N)NC(=O)[C@@H](N)CC(=O)O)C(C)C)C(=O)N[C@@H](CCc1ncc[nH]1)C(=O)N1CCC[C@H]1C(=O)N[C@@H](Cc1ccccc1)C(=O)O` (H-DRVYI[X2]PF-OH) the Activity (Rattus norvegicus) was 0.05%.

`CC[C@H](C)[C@H](NC(=O)[C@H](Cc1ccc(O)cc1)NC(=O)[C@@H](NC(=O)[C@H](CCCN=C(N)N)NC(=O)[C@@H](N)CC(=O)O)C(C)C)C(=O)N[C@@H](C)C(=O)N1CCC[C@H]1C(=O)N[C@@H](Cc1ccccc1)C(=O)O` (H-DRVYIAPF-OH) gave an Activity (Rattus norvegicus) of 0.8%.

`CC[C@H](C)[C@H](NC(=O)[C@H](Cc1ccc(O)cc1)NC(=O)[C@@H](NC(=O)[C@@H](N)CCCCN)C(C)C)C(=O)N[C@@H](Cc1c[nH]cn1)C(=O)N1CCC[C@H]1C(=O)N[C@@H](Cc1ccccc1)C(=O)O` was tested, and the Activity (Rattus norvegicus) was 3%.

Work on `CC[C@H](N)C(=O)N[C@H](C(=O)N[C@@H](Cc1ccc(O)cc1)C(=O)N[C@H](C(=O)N[C@@H](Cc1c[nH]cn1)C(=O)N1CCC[C@H]1C(=O)N[C@@H](Cc1ccccc1)C(=O)O)[C@@H](C)CC)C(C)C` yielded an Activity (Rattus norvegicus) of 0.92%.

In the case of `CC[C@H](C)[C@H](NC(=O)[C@@H]1CCCN1C(=O)[C@@H](Cc1c[nH]cn1)NC(=O)[C@@H](NC(=O)[C@H](Cc1ccc(O)cc1)NC(=O)[C@@H](NC(=O)[C@H](CCCN=C(N)N)NC(=O)CNC)C(C)C)[C@@H](C)CC)C(=O)O`, the Activity (Oryctolagus cuniculus) is reported as 0%.

In the case of `CC[C@H](C)[C@H](NC(=O)[C@H](Cc1ccc(O)cc1)NC(=O)[C@@H](NC(=O)CN(C)C(=O)CNC)C(C)C)C(=O)N[C@@H](Cc1c[nH]cn1)C(=O)N1CCC[C@H]1C(=O)N[C@H](C(=O)O)[C@@H](C)O` (H-[Sar][Sar]VYIHPT-OH), the Activity (Oryctolagus cuniculus) is reported as 0%.

`CC[C@H](C)[C@H](NC(=O)[C@H](Cc1ccc(O)cc1)NC(=O)[C@@H](NC(=O)[C@H](CCCN=C(N)N)NC(=O)CNC)C(C)C)C(=O)N[C@@H](CC(=O)O)C(=O)N1CCC[C@H]1C(=O)N[C@H](C(=O)O)[C@@H](C)O` (H-[Sar]RVYIDPT-OH) was tested, and the Activity (Oryctolagus cuniculus) was 0%.

Compound `CC[C@H](C)[C@H](NC(=O)[C@@H]1CCCN1C(=O)[C@H](CCCCN)NC(=O)[C@@H](NC(=O)[C@H](Cc1ccc(O)cc1)NC(=O)[C@@H](NC(=O)[C@H](CCCN=C(N)N)NC(=O)CNC)C(C)C)[C@@H](C)CC)C(=O)O` (H-[Sar]RVYIKPI-OH) has an Activity (Oryctolagus cuniculus) of 0%.

Reference: ChEMBL document CHEMBL1124220 (J Med Chem, 1988)
